By IC50 is commonly meant the concentration at which inhibition is half-maximal. The IC90 is the concentration needed for an effect of 90%.

The results in this text go back to ChEMBL document CHEMBL1681680, “Synthesis of chroman aldehydes that inhibit HIV” (Bioorg Med Chem Lett, 2011).

A short description of assay [1]: Cytotoxicity against human HeLa37 cells assessed as cell viability by ATPLite assay. The format is functional. As to conditions: for CC50: Homo sapiens, HeLa37, read-out: LC50 (the source's name). In outline: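 HeLa37 cells plated and dosed as in the infectivity assay, compounds up to 100 μg/mL, DMSO ≤0.5%. A separate DMSO dose-response (0.05–0.5%) was run, and its effect on viability was subtracted. LC50 and LC90 taken from dose-response. Triplicates, three independent experiments.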
For orientation: ATP-based viability assays read luminescence as a measure of living cells.

For assay [2], the system named is Human immunodeficiency virus 1. Put plainly: Antiviral activity against HIV1 NL4-3 infected in human HeLa37 cells assessed as inhibition of viral infectivity after 40 hrs by single round infectivity assay. Format: functional, organism-based. The following applies: Human immunodeficiency virus 1, NL4-3, HeLa37, 40 h. In outline:
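HIV-1 NL4-3 and compound mixed, then added to HeLa37 cells (5×10^4 cells/well) at MOI ~0.005. Infection maintained 40 h. Cells fixed in 75% acetone/25% water and immunostained with human anti-HIV antisera. HIV antigen-positive cells counted and normalized to controls at the same DMSO level (DMSO ≤0.5%). IC50 and IC90 taken from dose-response curves. Triplicates, three independent experiments.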

Where only a bound is given, the exact number is not on record here.

With `CC(=O)c1c(O)c(C=O)c2c(c1O)CCC(C)(C)O2`, in assay [1], the LC90 was 258 µM and the CC50 is 145 µM. Further, in assay [2], the IC50 is 30.2 µM and the 90% effect concentration (IC90) came to 85 µM.
Turning to `CC(=O)c1c(O)c2c(c(C(C)=O)c1O)OC(C)(C)CC2`, the CC50 in assay [1] is more than 100 µM. Moreover, in assay [2], the IC50 was more than 100 µM and the IC90 is more than 100 µM.
With `CC(=O)c1c(O)c(C=O)c(O)c2c1OC(C)(C)CC2`, the CC50 in assay [1] was more than 100 µM. In assay [2], the IC50 is 39.8 µM and the concentration for an effect of 90% (IC90) is 85.6 µM.
For the compound `CC1(C)CCc2c(O)c(C=O)c(O)c(C=O)c2O1`, the CC50 in assay [1] is more than 100 µM. In assay [2], the IC50 was found to be 77.3 µM and the IC90 was more than 100 µM.
On to `COc1c(C=O)c(OC)c(C(C)=O)c2c1CCC(C)(C)O2`, for which, in assay [1], the CC50 was more than 100 µM. Further, in assay [2], the IC50 is 55.3 µM and the IC90 was more than 100 µM.
Regarding `CC(=O)c1c(O)c(C=O)c2c(c1O)C=CC(C)(C)O2`, the CC50 in assay [1] is more than 100 µM. Further, in assay [2], the IC50 came to 34.6 µM and the IC90 was 98.2 µM.
On to `CC1(C)CCc2c(O)c(C(=O)CC(=O)c3ccccc3)c(O)c(C=O)c2O1`, for which, in assay [1], the CC50 turned out to be 84.2 µM. In assay [2], the IC50 was found to be 40.7 µM and the concentration for an effect of 90% (IC90) came out at 86.6 µM.
